The list is not random: actives were taken first. Their share in the collection is about 12%.
WT yeast gro inh: growth inhibition of WT strain, primary screen, mitochondrial fusion inhibitor project, WT and mutant strains, chemical genetic; mitochondrial fusion phenotypic screen; inhibition, % at 10 µM; actives 2.1% (n = 190,000); in the data active = inhibition above about 58%; tested in S. cerevisiae
ABCG2 block: ABCG2 efflux pump inhibitors, primary screen, multiplex with ABCB1, IgMXP3 cells, flow cytometry | Broad substrate specificity ATP-binding cassette transporter ABCG2 (Homo sapiens), Q9UNQ0 | JC-1 efflux | inhibition, % at 6.6 µM | actives 0.1% (n = 190,000) | AID 1325, 2008;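 active = inhibition above 80%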;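 note: 0% = DMSO and 100% = nicardipine control wells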
Target sequence (Q9UNQ0 whole entry, looked up): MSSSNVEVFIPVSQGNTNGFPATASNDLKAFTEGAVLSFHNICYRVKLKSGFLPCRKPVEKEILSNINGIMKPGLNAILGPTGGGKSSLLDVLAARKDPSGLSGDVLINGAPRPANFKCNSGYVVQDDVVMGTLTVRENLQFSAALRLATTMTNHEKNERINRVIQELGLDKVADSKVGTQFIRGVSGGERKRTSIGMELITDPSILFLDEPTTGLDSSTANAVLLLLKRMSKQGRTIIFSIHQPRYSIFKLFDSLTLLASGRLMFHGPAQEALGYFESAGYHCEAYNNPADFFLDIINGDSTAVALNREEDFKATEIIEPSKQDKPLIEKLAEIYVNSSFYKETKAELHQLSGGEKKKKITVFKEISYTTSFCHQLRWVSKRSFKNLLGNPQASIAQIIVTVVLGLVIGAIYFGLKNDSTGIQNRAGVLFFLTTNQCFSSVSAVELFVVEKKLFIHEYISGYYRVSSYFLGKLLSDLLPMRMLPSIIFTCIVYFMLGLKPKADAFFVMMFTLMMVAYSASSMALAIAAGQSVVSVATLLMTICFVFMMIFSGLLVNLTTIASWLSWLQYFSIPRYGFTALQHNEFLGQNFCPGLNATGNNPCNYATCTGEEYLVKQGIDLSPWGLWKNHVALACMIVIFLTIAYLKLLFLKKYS
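test system = two drug-resistant human cell lines, ABCG2 and ABCB1 | amount = 3 million cells/mL final, two lines in 1:1 ratio | reagent = JC-1 transporter substrate | doses = one concentration, 6.6 µM final | incubation = 10 min at 25 °C | signal = flow cytometric JC-1 green MFI at 530 nm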
RAM network inh: inhibitors of the yeast RAM network, primary screen, dse1pr::URA3 reporter, 5-FOA selection | actives 1.8% (n = 190,000) | inhibition, % at 50 µM | S. cerevisiae dse1pr::URA3 reporter, 5-FOA growth OD615, 2 d; analog-sensitive cbk1-as2 kinase mutant strain;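 active = inhibition above a set limit, 3 SD over mean compound inhibition, cut at about 8.4% in these data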;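 note: 0% = DMSO-only wells with no growth and 100% = 10 µM 1-NA-PP1 full growth; inhibition rescues growth on 5-FOA so higher OD means more RAM inhibition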
Lmaj promast: Leishmania major promastigote growth inhibition, primary screen. Leishmania major promastigotes, resazurin fluorescence viability. inhibition, % at 10 µM. actives 9% (n = 200,000). AID 1063, 2008; in the data active = inhibition above about 50%;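 note: promastigotes grown with compound for 44 hours at 28 °C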
ABCB1 block: ABCB1 efflux pump inhibitors, primary screen, cell-based, multiplex, flow cytometry, ABCG2 counter-screen. ATP-dependent translocase ABCB1 (Homo sapiens), P08183. CCRF-Adr cells, JC-1 efflux. inhibition, % at 6.6 µM. actives 0.067% (n = 190,000); in the data active = inhibition above about 40%;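 note: 0% = vehicle and 100% = reference inhibitor; higher value means more JC-1 retained so stronger ABCB1 efflux block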
Starred values were filed as active, the others as inactive; nt = no result shown.

SMILES	WT yeast gro inh	ABCG2 block	RAM network inh	Lmaj promast	ABCB1 block
O=c1cc(CSc2ccc(Cl)cc2)nc(-c2ccncc2)[nH]1	-12	4	2	-9	0
COc1ccc(N2C(=O)C(CN3CCN(C)CC3)C2c2ccccc2)cc1 (centres undefined)	5	2	4	95*	0
O=C(NCCN1CCOCC1)c1ccc2c(c1)N(Cc1ccccc1)CCS2	19	5	0	5	1
CCc1ccc(NC(=O)CC2C(=O)N(c3ccc(C)cc3)C(=O)N2C2CC2)cc1 (centres undefined)	-11	0	1	18	0
Cc1ccc(OCCOC(=O)CCc2nc3ccccc3c(=O)[nH]2)cc1	-3	10	1	-12	1
Cc1ccccc1NC(=O)c1ccc(CN2CCC(Cc3ccccc3)CC2)cc1	-5	5	-1	53*	2
CCCCOc1cccc(C(=O)Nc2ccc(N3CCN(CC)CC3)cc2)c1	0	3	-1	-3	0
O=C(Nc1ncc(S(=O)(=O)c2ccc([N+](=O)[O-])cc2)s1)c1ccc2ccccc2c1	-2	-12	8	99*	-1
Cc1ccc(N(CC(O)Cn2nc(C)cc2C)S(=O)(=O)c2ccc3ccccc3c2)cc1 (centres undefined)	34	6	7	76*	3
O=c1[nH]c(N/N=C\c2ccc3c(c2)OCO3)nc2ccccc12	9	0	2	51*	1
CCOc1ccc2nc(NC(=O)c3ccc(OCC4CCCO4)cc3)sc2c1 (centres undefined)	10	-5	6	86*	-1
O=C(O)C/C=C(/NC(=O)OCc1ccccc1)C(=O)OCc1ccccc1	-2	0	2	0	0
O=C(NC(=S)Nc1ccc(NC(=O)c2cccs2)cc1)c1cc2ccccc2o1	9	-19	1	85*	-1
COc1cc(S(=O)(=O)Nc2ccc(Br)cc2)ccc1N	17	4	4	-1	0
c1ccc(-c2noc(-c3ccccc3-c3ccccc3)n2)cc1	72*	4	2	1	1
CCn1c(C(=O)NCCCc2ccccc2)cc2sccc21	40	18	10*	-1	-2
CCOc1ccccc1NC(=O)CN1C(=O)CSC(C)C1=O (centres undefined)	-1	4	0	2	1
CC(=O)c1ccc(OCC(O)CN2CCN(CCN3C(=O)c4cccc5cccc(c45)C3=O)CC2)cc1 (centres undefined)	27	5	2	91*	2
OC(CNCc1ccccc1)Cn1ccc2ccccc21 (centres undefined)	11	11	1	96*	1
Cc1cc(O)c(/C=N/Nc2cccc(Cl)c2)c(=O)o1	45	0	-1	94*	0
O=C(Cc1cccs1)NC(c1ccccc1)c1ccccc1	7	9	6	6	1
O=C(Nc1ccccc1)C1=C[C@H](c2csc3ccccc23)C[C@H](OCCCCO)O1	33	13	11*	27	1
O=C(O)c1nn(CC(=O)N(C2CCCCC2)C2CCCCC2)c(=O)c2ccccc12	6	-1	8	-2	0
CCN(C(=O)COc1cccc2cccnc12)C1CCS(=O)(=O)C1 (centres undefined)	-9	0	2	-6	0
O=C(/C=C/c1ccc(Cl)cc1)N(c1ccccn1)C1CCCCC1	36	29	2	83*	2
SMILES	WT yeast gro inh	ABCG2 block	RAM network inh	Lmaj promast	ABCB1 block
CCOC(=O)N1CCN(S(=O)(=O)c2ccc(OCC)c(C)c2)CC1	0	1	1	-4	0
CCC(=O)c1ccc(OCC(O)CN2CCCCC2)cc1 (centres undefined)	7	0	1	66*	0
CCCCc1nc2cc(Cl)ccc2o1	1	2	2	-5	1
O=c1c2c(n3nnnc3n1-c1ccccc1)-c1ccccc1CC21CCCC1	-1	-1	4	-6	0
Cc1ccc(C2CCN(C(=S)NC3CCCCC3)C2)cc1 (centres undefined)	66*	5	2	2	0
CN1CCN(c2ccc([N+](=O)[O-])cc2S(=O)(=O)N2CCOCC2)CC1	15	0	1	-5	0
CCNc1ccc(C2(O)C(=O)c3ccccc3C2=O)cc1	3	0	0	-1	3
C/C(=N\Nc1cccc(Cl)c1)c1ccc(-n2ccnc2)cc1	66*	6	-1	1	0
COc1ccccc1N1CCN(c2nc(-c3ccccc3)cc(C(F)(F)F)n2)CC1	-17	0	2	30	0
COc1cccc(OC)c1OCC(C)CNCC1CCCO1 (centres undefined)	-20	0	0	85*	0
CC(=O)Nc1ccc(NC(=O)CN2CCN(c3cccc(C(F)(F)F)c3)CC2)cc1	5	4	0	5	1
CSc1ccc(NC(=O)N2CC=C(n3c(=O)[nH]c4ccccc43)CC2)cc1	-8	14	5	27	1
COc1ccc(NC(C)C(=O)Nc2ccc(C#N)cc2)cc1Cl (centres undefined)	-5	36	1	6	0
CC(C)N1C(=O)S/C(=C/c2ccc3c(c2)n(C)c(=O)n3C)C1=O	-5	6	3	19	1
COc1ccc(CCNC(=O)c2ccncc2)cc1OC	-5	0	2	-2	0
Cc1ccc(-c2nn(-c3ccccc3)cc2/C=C(\C#N)C(=O)NCc2ccccc2)cc1	7	18	6	43	1
CC(C)c1ccc(/C=C2\NC(=S)N(Cc3cccnc3)C2=O)cc1	2	1	5	8	0
Cc1ccc(NC(=O)C(Cc2ccccc2)NC(=O)OCc2ccccc2)cc1C (centres undefined)	-1	6	5	-5	1
CC(C(=O)Nc1cccnc1)C1Sc2ccccc2NC1=O (centres undefined)	-11	0	0	-5	0
CC(C)C(C)NC(=O)COc1ccc(S(=O)(=O)N2CCOCC2)cc1[N+](=O)[O-] (centres undefined)	-14	18	1	49	2
CC12COC3(C(=O)Nc4ccc5ccccc5c4)CC1CCC32C (centres undefined)	77*	1	7	21	1
CCC(=O)OCCNc1cc(Sc2nccn2C)c2nonc2c1[N+](=O)[O-]	22	9	0	85*	1
Cc1cc(N/C=C/C(=O)c2cccc3ccccc23)no1	6	0	6	0	0

High-throughput results from PubChem.
